Key:
HL-60 [1] = experiment: Polyamine levels in cultured HL60 cells on S-Adenosyl-methionine decarboxylase at the concentration of 0.1 uM; format: functional, Homo sapiens
Method in brief: (§1)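 HL60 human promyelocytic leukemia cells exposed to inhibitor for 96 h, then sonicated. AdoMet-DC activity measured by the Anton and Kutny method. Intracellular putrescine, spermidine and spermine quantified by HPLC (Danzin method). Each value is the mean of two determinations.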

HL-60 [2] = experiment: Polyamine levels in cultured HL60 cells on spermine at the concentration of 10.0 uM; format: functional, Homo sapiens; method in brief: as §1
HL-60 [3] = experiment: Polyamine levels in cultured HL60 cells on spermine at the concentration of 100.0 uM; format: functional, Homo sapiens; method in brief: as §1
HL-60 [4] = experiment: Polyamine levels in cultured HL60 cells on spermine at the concentration of 50.0 uM; format: functional, Homo sapiens; method in brief: as §1
HL-60 [5] = experiment: Polyamine levels in cultured HL60 cells on S-Adenosyl-methionine decarboxylase at the concentration of 1.0 uM; format: functional, Homo sapiens; method in brief: as §1
HL-60 [6] = experiment: Polyamine levels in cultured HL60 cells on S-Adenosyl-methionine decarboxylase at the concentration of 10.0 uM; format: functional, Homo sapiens; method in brief: as §1
HL-60 [7] = experiment: Polyamine levels in cultured HL60 cells on S-Adenosyl-methionine decarboxylase at the concentration of 100.0 uM; format: functional, Homo sapiens; method in brief: as §1
HL-60 [8] = experiment: Polyamine levels in cultured HL60 cells on S-Adenosyl-methionine decarboxylase at the concentration of 50.0 uM; format: functional, Homo sapiens; method in brief: as §1
HL-60 [9] = experiment: Polyamine levels in cultured HL60 cells on putrescine at the concentration of 0.1 uM; format: functional, Homo sapiens; method in brief: as §1
HL-60 [10] = experiment: Polyamine levels in cultured HL60 cells on putrescine at the concentration of 1.0 uM; format: functional, Homo sapiens; method in brief: as §1
HL-60 [11] = experiment: Polyamine levels in cultured HL60 cells on putrescine at the concentration of 10.0 uM; format: functional, Homo sapiens; method in brief: as §1
HL-60 [12] = experiment: Polyamine levels in cultured HL60 cells on putrescine at the concentration of 100.0 uM; format: functional, Homo sapiens; method in brief: as §1
HL-60 [13] = experiment: Polyamine levels in cultured HL60 cells on putrescine at the concentration of 50.0 uM; format: functional, Homo sapiens; method in brief: as §1
HL-60 [14] = experiment: Polyamine levels in cultured HL60 cells on spermidine at the concentration of 0.1 uM; format: functional, Homo sapiens; method in brief: as §1
HL-60 [15] = experiment: Polyamine levels in cultured HL60 cells on spermidine at the concentration of 1.0 uM; format: functional, Homo sapiens; method in brief: as §1
HL-60 [16] = experiment: Polyamine levels in cultured HL60 cells on spermidine at the concentration of 10.0 uM; format: functional, Homo sapiens; method in brief: as §1
HL-60 [17] = experiment: Polyamine levels in cultured HL60 cells on spermidine at the concentration of 100.0 uM; format: functional, Homo sapiens; method in brief: as §1
HL-60 [18] = experiment: Polyamine levels in cultured HL60 cells on spermidine at the concentration of 50.0 uM; format: functional, Homo sapiens; method in brief: as §1
HL-60 [19] = experiment: Polyamine levels in cultured HL60 cells on spermine at the concentration of 0.1 uM; format: functional, Homo sapiens; method in brief: as §1
HL-60 [20] = experiment: Polyamine levels in cultured HL60 cells on spermine at the concentration of 1.0 uM; format: functional, Homo sapiens; method in brief: as §1
[21] = molecular target: T1, S-adenosylmethionine decarboxylase proenzyme (Homo sapiens, UniProt P17707); experiment: (§2) Compound was evaluated for the inhibitor constant against human S-adenosyl-L-methionine decarboxylase
T1 sequence (P17707 whole entry): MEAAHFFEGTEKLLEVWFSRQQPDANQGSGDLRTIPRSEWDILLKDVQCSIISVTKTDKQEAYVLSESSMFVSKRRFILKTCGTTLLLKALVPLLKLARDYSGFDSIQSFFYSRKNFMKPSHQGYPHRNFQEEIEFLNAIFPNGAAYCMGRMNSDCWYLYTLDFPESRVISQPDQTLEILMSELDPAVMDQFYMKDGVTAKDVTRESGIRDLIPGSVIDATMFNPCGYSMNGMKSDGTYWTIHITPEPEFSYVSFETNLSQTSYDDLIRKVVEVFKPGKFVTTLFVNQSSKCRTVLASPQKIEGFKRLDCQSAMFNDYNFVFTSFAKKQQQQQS

[22] = molecular target: T2, S-adenosylmethionine decarboxylase proenzyme (Homo sapiens) (UniProt P17707); experiment: as §2
T2 sequence (whole entry): T1 sequence (P17707 whole entry)

[23] = test system: Trypanosoma brucei brucei; experiment: Compound was evaluated for the inhibition of growth of Trypanosoma brucei; format: functional, organism-based
Method in brief: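 T. brucei brucei bloodforms cultured in modified Iscove's medium, 3% CO2 in air, 37 °C, feeder layer-free. Inhibitor dissolved in medium; half the volume replaced daily with double-strength inhibitor. Growth read by daily cell counts, IC50 after 48 h. Alternatively: 24 h with inhibitor, wash, 24 h with 1.0 μCi [3H]hypoxanthine, filtration and scintillation counting. Mean of two determinations.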

[24] = test system: Trypanosoma brucei rhodesiense; experiment: Compound was evaluated for the inhibition of growth of brucei rhodesiense (KETRI 243).; format: functional, organism-based
[25] = test system: Trypanosoma brucei rhodesiense; experiment: Compound was evaluated for the percentage inhibition of growth of uM; format: functional
[26] = molecular target: S-adenosylmethionine decarboxylase (Escherichia coli) (UniProt P0A7F6); experiment: Compound was evaluated for the inhibitor against Escherichia coli S-adenosyl-L-methionine decarboxylase
[27] = molecular target: T1, S-adenosylmethionine decarboxylase proenzyme; experiment: (§3) compound was evaluated for the inhibitor constant against human S-adenosyl-L-methionine decarboxylase
[28] = molecular target: T2, S-adenosylmethionine decarboxylase proenzyme (Homo sapiens); experiment: as §3
[29] = molecular target: S-adenosylmethionine decarboxylase (Escherichia coli) (UniProt P0A7F6); experiment: compound was evaluated for the inhibitor against Escherichia coli S-adenosyl-L-methionine decarboxylase.

Sequence of S-adenosylmethionine decarboxylase (Escherichia coli) (P0A7F6 whole entry, looked up): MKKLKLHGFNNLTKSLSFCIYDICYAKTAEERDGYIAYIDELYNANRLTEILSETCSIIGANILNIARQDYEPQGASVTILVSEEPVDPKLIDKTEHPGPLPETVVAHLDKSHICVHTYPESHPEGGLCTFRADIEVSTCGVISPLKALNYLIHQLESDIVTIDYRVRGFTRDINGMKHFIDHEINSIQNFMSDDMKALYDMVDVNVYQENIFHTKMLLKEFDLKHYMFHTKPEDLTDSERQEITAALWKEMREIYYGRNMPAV

What does the source list for `C[S+](C[C@H]1O[C@@H](n2cnc3c(N)ncnc32)[C@H](O)[C@@H]1O)C1C=CC(ON)C1.O=S(=O)(O)O.O=S(=O)([O-])O` (stereo not given in full)?
Activity (HL-60 [1]): 355 pmol/h/mg; Activity (HL-60 [2]): 31.6 nM/mg; Activity (HL-60 [3]): 27 nM/mg; Activity (HL-60 [4]): 28 nM/mg; Activity (HL-60 [5]): 347 pmol/h/mg; Activity (HL-60 [6]): 293 pmol/h/mg; Activity (HL-60 [7]): 489 pmol/h/mg; Activity (HL-60 [8]): 449 pmol/h/mg; Activity (HL-60 [9]): 0.71 nM/mg; Activity (HL-60 [10]): 0.94 nM/mg; Activity (HL-60 [11]): 0.71 nM/mg; Activity (HL-60 [12]): 0.94 nM/mg; Activity (HL-60 [13]): 0.79 nM/mg; Activity (HL-60 [14]): 7.9 nM/mg; Activity (HL-60 [15]): 10.1 nM/mg; Activity (HL-60 [16]): 8.4 nM/mg; Activity (HL-60 [17]): 16.1 nM/mg; Activity (HL-60 [18]): 11.2 nM/mg; Activity (HL-60 [19]): 30.4 nM/mg; Activity (HL-60 [20]): 38.1 nM/mg; Ki [21]: 19.6 µM; kinact [22]: 0.115 min⁻¹; IC50 [23]: 0.9 µM; IC50 [24]: 10 µM; Inhibition [25]: 49%; kinact [26]: 0.015 min⁻¹

With `C[S+](C[C@H]1O[C@@H](n2cnc3c(N)ncnc32)[C@H](O)[C@@H]1O)[C@H]1C=C[C@H](ON)C1` (stereo not given in full) as the compound, how does the Ki [27] read?
Its Ki is 21.2 µM.

And the kinact [28]?
Its kinact is 0.079 min⁻¹.

And the IC50 [23]?
The IC50 was 10 µM.

And the kinact [29]?
The kinact was 0.025 min⁻¹.

From ChEMBL document CHEMBL1128365, “S-(5'-deoxy-5'-adenosyl)-1-aminoxy-4-(methylsulfonio)-2-cyclopentene (AdoMao): an irreversible inhibitor of S-adenosylmethionine decarboxylase with potent in vitro antitrypanosomal activity” (J Med Chem, 1995)
